Data set [1] relates to Trypanosoma cruzi. Nature of the data set: Antitrypanosomal activity against Trypanosoma cruzi Tulahuen trypomastigote forms infected in mouse L929 cells assessed as reduction in infection level at 10 to 12 uM after 96 hrs by beta-galactosidase reporter gene assay relative to control. In kind it is functional. The arrangement: scale not given: the % may be the effect or the level left. Summed up: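 L929 cells infected 2 h with tissue culture-derived β-galactosidase-expressing Tulahuen trypomastigotes at 10:1 parasite/host cell ratio, rinsed, and held 48 h at 37℃. Single fixed concentration (10-12 µM) then applied, 96 h. Absorbance read at 570 nm; growth inhibition expressed relative to untreated cells. DMSO not above 0.6 %.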

Data set [2] relates to Trypanosoma cruzi. Nature of the data set: Antitrypanosomal activity against bloodstream trypomastigote stage of Trypanosoma cruzi Y measured after 2 hrs by light microscopic analysis. It counts as functional, organism-based. Summed up:
(§1)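 Y strain bloodstream trypomastigotes from heart puncture of infected mice, at 5x10⁶/mL in RPMI 1640 with 5% FBS. Incubated at 37℃ with 0–50 µM for 2 or 24 h. […] Mean ± SD.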

A short description of data set [3]: Cytotoxicity against mouse L929 cells assessed as reduction in cell viability after 96 hrs by light microscopic analysis. It counts as cell-based. As to conditions: read-out: LC50. The procedure, abridged:
(§2)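 L929 fibroblasts (4x10^3 cells/well) in RPMI 1640 with 10% FBS, incubated at 37°C with increasing concentrations for 96 h. Viability was read with AlamarBlue (6 h incubation, absorbance at 600 nm) and confirmed by light microscopy.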

Data set [4] relates to Trypanosoma cruzi. Nature of the data set: Antitrypanosomal activity against bloodstream trypomastigote stage of Trypanosoma cruzi Y infected in Swiss Webster mouse assessed as mouse survival at 100 mg/kg, po administered daily on day 5 to 9 measured daily until 30 days post dose relative to control. In kind it is functional. Summed up: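 Male Swiss Webster mice (18-20 g) were infected i.p. with 10^4 Y-strain bloodstream trypomastigotes. Benznidazole was given in sterile water with 3% Tween 80, 0.1 mL p.o. daily from 5 to 9 dpi. Mice were checked daily for mortality until 30 days post treatment, and the result was expressed as percentage cumulative mortality.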

Data set [5] in a line: Selectivity index, ratio of LC50 for mouse L929 cells by light microscopic analysis to EC50 for Trypanosoma cruzi Tulahuen trypomastigote forms. In kind it is toxicity. As to conditions: read-out: Selectivity Index.
Data set [6] in a line: Selectivity index, ratio of LC50 for mouse L929 cells by Alamarblue assay to EC50 for Trypanosoma cruzi Tulahuen trypomastigote forms. In kind it is toxicity. As to conditions: read-out: Selectivity Index.
The subject of data set [7] is Trypanosoma cruzi. Nature of the data set: Antitrypanosomal activity against bloodstream trypomastigote stage of Trypanosoma cruzi Y infected in Swiss Webster mouse assessed as reduction in parasitemia at 100 mg/kg, po administered daily measured at day 8 post infection. It counts as functional, organism-based.
The test system of data set [8] is Trypanosoma cruzi. The experiment in a line: Antitrypanosomal activity against Trypanosoma cruzi Tulahuen trypomastigote forms infected in mouse L929 cells assessed as reduction in parasite load after 96 hrs by beta-galactosidase reporter gene assay. It counts as functional, organism-based. As to conditions: L929, 96 h. Summed up: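 L929 cells infected 2 h with tissue culture-derived Tulahuen β-galactosidase trypomastigotes (10:1 parasite/host cell), rinsed with saline, and left 48 h at 37℃. Increasing non-toxic concentrations applied for 96 h. Absorbance read at 570 nm, % growth inhibition versus untreated cells, EC50 derived; mean ± SD. DMSO not above 0.6 %.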

Data set [9] can be described thus: Cytotoxicity against Swiss Webster mouse cardiac cells assessed as reduction in cell viability after 24 hrs by prestoblue assay. In kind it is cell-based, Cardiac Muscle Cell. As to conditions: read-out: LC50. The procedure, abridged: (§3)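 Primary cardiac cells from Swiss Webster mouse embryos, cultured at 37°C in DMEM with 5% FBS, CaCl2, glutamine and chick embryo extract. Uninfected cultures were exposed to increasing concentrations for 24 h. Viability was read with PrestoBlue (5 h incubation, absorbance at 570 nm) and checked by light microscopy for morphology.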

Data set [10] can be described thus: Selectivity index, ratio of LC50 for Swiss Webster mouse cardiac cells by prestoblue assay to EC50 for bloodstream trypomastigote stage of Trypanosoma cruzi Y measured after 24 hrs. In kind it is toxicity. As to conditions: read-out: Selectivity Index. The procedure, abridged: (§4)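 The ratio is cardiac-cell LC50 (24 h) over the 24 h EC50 against Y-strain bloodstream trypomastigotes. Trypomastigotes (5x10^6/mL) were exposed to 0-50 µM at 37°C in RPMI with 5% FBS. Surviving parasites were counted in a Neubauer chamber, and the EC50 is the concentration halving the parasite number.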

The test system of data set [11] is Trypanosoma cruzi. The experiment in a line: Antitrypanosomal activity against bloodstream trypomastigote stage of Trypanosoma cruzi Y measured after 24 hrs by light microscopic analysis. It counts as functional, organism-based. The procedure, abridged: as §1
A short description of data set [12]: Cytotoxicity against Swiss Webster mouse cardiac cells assessed as reduction in cell viability after 24 hrs by light microscopic analysis. In kind it is cell-based, Cardiac Muscle Cell. As to conditions: read-out: LC50. The procedure, abridged: as §3
Data set [13] in a line: Selectivity index, ratio of LC50 for Swiss Webster mouse cardiac cells by light microscopic analysis to EC50 for bloodstream trypomastigote stage of Trypanosoma cruzi Y measured after 24 hrs. In kind it is toxicity. As to conditions: read-out: Selectivity Index. The procedure, abridged: as §4
Data set [14] relates to Trypanosoma cruzi. The experiment in a line: Antitrypanosomal activity against bloodstream trypomastigote stage of Trypanosoma cruzi Y infected in Swiss Webster mouse assessed as reduction in parasitemia at 100 mg/kg, po administered daily on day 5 to 9 post infection relative to control. It counts as functional. Also on record: scale not given: the % may be the effect or the level left. Summed up: (§5)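 Male Swiss Webster mice (18–20 g) infected i.p. with 10^4 Y strain bloodstream trypomastigotes. Treatment given days 5–9 post infection: test compound i.p. 5–20 mg/kg/day (0.1 mL, DMSO then 20% Trappsol) or Bz 100 mg/kg/day p.o. (3% Tween 80 in water). Controls infected, vehicle only. Parasitemia counted by Pizzi-Brener in 5 µL tail blood; mortality checked daily to 30 days post treatment.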

Data set [15] in a line: Cytotoxicity against mouse L929 cells assessed as reduction in cell viability after 96 hrs by Alamarblue assay. In kind it is cell-based. As to conditions: read-out: LC50. The procedure, abridged:
as §2

Data set [16] concerns the target Sterol 14-alpha demethylase (Trypanosoma cruzi (strain CL Brener)) (UniProt Q7Z1V1). Nature of the data set: Inhibition of recombinant Trypanosoma cruzi Tulahuen CYP51 expressed in Escherichia coli JM109 cell membranes assessed as residual activity at 0.1 uM by fluorescence based analysis (reference value: 95%).
Data set [17] has the same target. The experiment in a line: Inhibition of recombinant Trypanosoma cruzi Tulahuen CYP51 expressed in Escherichia coli JM109 cell membranes assessed as residual activity at 1 uM by fluorescence based analysis (reference value: 95%).
For data set [18] the target is unchanged. The experiment in a line: Inhibition of recombinant Trypanosoma cruzi Tulahuen CYP51 expressed in Escherichia coli JM109 cell membranes assessed as residual activity at 0.33 uM by fluorescence based analysis (reference value: 95%).
Data set [19] relates to Trypanosoma cruzi. Nature of the data set: Trypanocidal activity against Trypanosoma cruzi Sylvio X10/7 intracellular amastigotes forms assessed as inhibition of maximum parasite growth measured every 24 hrs for 96 hrs by time-kill assay relative to control. In kind it is functional.
For data set [20], the target named is Sterol 14-alpha demethylase (Trypanosoma cruzi (strain CL Brener)) (UniProt Q7Z1V1). Nature of the data set: Inhibition of recombinant Trypanosoma cruzi Tulahuen CYP51 expressed in Escherichia coli JM109 cell membranes assessed as residual activity at 10 uM by fluorescence based analysis (reference value: 95%).
Sterol 14-alpha demethylase (Trypanosoma cruzi (strain CL Brener)), sequence (Q7Z1V1 whole entry, looked up): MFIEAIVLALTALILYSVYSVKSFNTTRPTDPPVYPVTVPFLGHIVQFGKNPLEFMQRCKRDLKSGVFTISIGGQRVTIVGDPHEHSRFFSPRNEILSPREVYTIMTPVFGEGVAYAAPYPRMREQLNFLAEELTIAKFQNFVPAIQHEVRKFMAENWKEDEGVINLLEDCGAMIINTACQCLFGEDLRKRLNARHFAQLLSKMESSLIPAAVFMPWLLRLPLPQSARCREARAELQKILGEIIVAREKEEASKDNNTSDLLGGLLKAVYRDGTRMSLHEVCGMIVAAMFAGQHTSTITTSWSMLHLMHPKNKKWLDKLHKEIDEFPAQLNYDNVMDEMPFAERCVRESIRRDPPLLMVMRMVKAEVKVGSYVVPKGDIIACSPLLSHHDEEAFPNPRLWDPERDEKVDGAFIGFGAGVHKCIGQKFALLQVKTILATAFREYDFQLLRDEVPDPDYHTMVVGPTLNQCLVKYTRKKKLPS
Data set [21] addresses Sterol 14-alpha demethylase (Trypanosoma cruzi (strain CL Brener), UniProt Q7Z1V1). The experiment in a line: Inhibition of recombinant Trypanosoma cruzi Tulahuen CYP51 expressed in Escherichia coli JM109 cell membranes assessed as […] by fluorescence based analysis.
Data set [22] concerns Trypanosoma cruzi. Nature of the data set: Trypanocidal activity against Trypanosoma cruzi Sylvio X10/7 intracellular amastigotes forms measured every 24 hrs for 96 hrs by time-kill assay. In kind it is functional.
For data set [23], the system named is Trypanosoma cruzi. Nature of the data set: Antitrypanosomal activity against bloodstream trypomastigote stage of Trypanosoma cruzi Y infected in Swiss Webster mouse assessed as increase in mouse survival at 5 to 20 mg/kg, ip administered daily on day 5 to 9 measured daily until 30 days post dose relative to control. It counts as functional, organism-based. The procedure, abridged:
as §5

The test system of data set [24] is Trypanosoma cruzi. The experiment in a line: Antitrypanosomal activity against bloodstream trypomastigote stage of Trypanosoma cruzi Y infected in Swiss Webster mouse assessed as reduction in parasitemia at 10 mg/kg, ip administered daily on day 5 to 9 post infection relative to control. In kind it is functional. Also on record: scale not given: the % may be the effect or the level left. Summed up: as §5

For data set [25], the system named is Trypanosoma cruzi. Nature of the data set: Antitrypanosomal activity against bloodstream trypomastigote stage of Trypanosoma cruzi Y infected in Swiss Webster mouse assessed as reduction in parasitemia at 20 mg/kg, ip administered daily on day 5 to 9 post infection relative to control. It counts as functional. Also on record: scale not given: the % may be the effect or the level left. Summed up: as §5

Data set [26] deals with Trypanosoma cruzi. Nature of the data set: Antitrypanosomal activity against bloodstream trypomastigote stage of Trypanosoma cruzi Y infected in Swiss Webster mouse assessed as reduction in parasitemia at 5 mg/kg, ip administered daily on day 5 to 9 post infection relative to control. In kind it is functional. The arrangement: scale not given: the % may be the effect or the level left. The procedure, abridged: as §5

For data set [27], the target named is Sterol 14-alpha demethylase (Trypanosoma cruzi (strain CL Brener)) (UniProt Q7Z1V1). Nature of the data set: Inhibition of recombinant Trypanosoma cruzi Tulahuen CYP51 expressed in Escherichia coli JM109 cell membranes assessed as residual activity at 0.033 uM by fluorescence based analysis (reference value: 95%).
The subject of data set [28] is Trypanosoma cruzi. The experiment in a line: Antitrypanosomal activity against Trypanosoma cruzi Sylvio X10/7 intracellular amastigotes forms assessed as reduction in number of amastigotes per host cell measured every 24 hrs for 96 hrs by time-kill assay. It counts as functional, organism-based.
The target of data set [29] is Sterol 14-alpha demethylase (Trypanosoma cruzi (strain CL Brener)) (UniProt Q7Z1V1). Nature of the data set: Inhibition of recombinant Trypanosoma cruzi Tulahuen CYP51 expressed in Escherichia coli JM109 cell membranes assessed as residual activity at 3.3 uM by fluorescence based analysis (reference value: 95%).
Data set [30] shares this target. The experiment in a line: Inhibition of recombinant Trypanosoma cruzi Tulahuen CYP51 expressed in Escherichia coli JM109 cell membranes assessed as residual activity at 0.01 uM by fluorescence based analysis (reference value: 95%).
The target is the same in data set [31]. Nature of the data set: Potency index, ratio of fluconazole IC50 to compound IC50 for recombinant Trypanosoma cruzi Tulahuen CYP51.
Data set [32] is described as follows: Acute toxicity in ip dosed Swiss Webster mouse measured 48 hrs post dose. In kind it is organism-based. As to conditions: in vivo. The procedure, abridged: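 Female Swiss Webster mice (20 to 23 g) injected intraperitoneally with increasing doses up to 200 mg/kg, n = 2 mice per assay, two assays. Animals inspected for toxic and subtoxic signs under OECD guidelines; NOAEL determined 48 h after injection. Vehicle: DMSO then Trappsol, in vivo vehicle not above 20 %.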

pEC50, pIC50: −log10 of the molar value. Converted amounts (≈) assume the structure as drawn. The source made the active and inactive calls. No cut-off for these calls is given here.

Sterol 14-alpha demethylase, sequence (Q7Z1V1 whole entry): as the sequence (Q7Z1V1 whole entry, looked up) above

As to `O=C(Cn1ccnc1[N+](=O)[O-])NCc1ccccc1` [BENZNIDAZOLE], the Activity came to 89.3% in data set [1] and 100% in [14]. For the same compound, the pEC50 is 4.30 to 5.00 in data set [2], 5.42 to 5.58 in data set [8] and 4.77 to 5.22 in [11]. Also, the CC50 at 96 h in [3] and in [15] was greater than 200 µM each time. In data set [4], the survival at 100 mg/kg was 100%. For the same compound, the selectivity ratio in data set [5] and in data set [6] was greater than 53 in each case. The result in [7] was Active. For the same compound, the CC50 at 24 h in data set [9] and in [12] was greater than 200 µM throughout. Also, the selectivity ratio at 24 h in data set [10] and in [13] was greater than 12 in each case.
As for `Cc1n[nH]c2c1[C@@H](c1ccc(OCc3ccccc3Cl)cc1)S[C@@H](C)C(=O)N2`, the Activity in data set [16] amounted to 49.5%; in [17] it was 5.4%; in [18], 0%; in data set [20], 0%; in [24], 38%; in data set [25] it was 43%. Also, the Activity in [26] amounted to 30%; in [27], 75.8%; in data set [29], 1.2%; in data set [30], 89.9%. Besides, the pEC50 in data set [2] is less than 5.00; in data set [8], 5.41; in [11], 5.40; in [28], 6.40. Also, the Imax in data set [19] came out at 94%. For the same compound, the pIC50 in data set [21] was 7.00. This compound also displayed a minimum inhibitory concentration (MIC) in data set [22] of 17 µM (≈ 7.04 µg/mL). Besides, the result in data set [23] was inactive. Moreover, the Ratio IC50 in [31] stood at 8. Further, in data set [32], the NOAEL at 48 h was greater than 50 mg/kg.

Values taken from ChEMBL document CHEMBL4196064, “Identification of Pyrazolo[3,4-e][1,4]thiazepin based CYP51 inhibitors as potential Chagas disease therapeutic alternative: In vitro and in vivo evaluation, binding mode prediction and SAR exploration” (Eur J Med Chem, 2018).
